Measured values reported in ChEMBL document CHEMBL1165950, “Design and synthesis of new potent anticancer pyrazoles with high FLT3 kinase inhibitory selectivity” (Bioorg Med Chem, 2010).

Columns and labels:
Format in all cases: functional
[1] = tested on: NCI-H522; test: Cytotoxicity against human NCI-H522 cells assessed as cell growth at 100 nM after 48 hrs by sulforhodamine B assay; conditions: NCI-H522, 48 h, read-out: Activity
[2] = tested on: SK-OV-3; test: Cytotoxicity against human SKOV3 cells assessed as cell growth at 100 nM after 48 hrs by sulforhodamine B assay; conditions: SK-OV-3, 48 h, read-out: Activity
[3] = Cytotoxicity against human Hs 578T cells assessed as cell growth at 0.001 uM after 48 hrs by sulforhodamine B assay; conditions: read-out: Activity
[4] = tested on: T47D; test: Cytotoxicity against human T47D cells assessed as cell growth at 0.001 uM after 48 hrs by sulforhodamine B assay; conditions: read-out: Activity
[5] = tested on: CAKI-1; test: Cytotoxicity against human Caki1 cells assessed as cell growth at 100 nM after 48 hrs by sulforhodamine B assay; conditions: CAKI-1, 48 h, read-out: Activity
[6] = tested on: HL-60(TB); test: Cytotoxicity against human HL-60(TB) cells assessed as cell growth at 1 uM after 48 hrs by sulforhodamine B assay; conditions: HL-60, 48 h, read-out: Activity
Outline: (§1)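 NCI 60-cell panel. Cells are grown in RPMI 1640 with 5% FBS and 2 mM L-glutamine, seeded at 5000–40,000 cells/well according to doubling time, and preincubated 24 h. Time-zero plates are TCA-fixed. Compound from DMSO stock is given at five 10-fold or 1/2-log concentrations for 48 h at 37 °C, 5% CO2. Suspension cells are fixed with 80% TCA (final 16%) and SRB-stained, with absorbance at 515 nm. Percent growth is derived from Tz, control and test readings.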

[7] = tested on: HOP-62; test: Cytotoxicity against human HOP62 cells assessed as cell growth at 1 uM after 48 hrs by sulforhodamine B assay; conditions: HOP-62, 48 h, read-out: Activity
[8] = tested on: SNB-75; test: Cytotoxicity against human SNB75 cells assessed as cell growth at 10 uM; conditions: read-out: Activity
Outline: (§2)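 NCI-60 screen: cells grown in RPMI 1640 with 5% FBS and 2 mM L-glutamine, plated at 5000–40,000 cells/well according to doubling time, and preincubated 24 h at 37 °C, 5% CO2. The single 10 µM dose (DMSO stock) was added, then incubated 48 h. Cells were TCA-fixed and stained with 0.4% SRB, read at 515 nm, and growth % calculated against time-zero and control plates.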

[9] = tested on: OVCAR-3; test: Cytotoxicity against human OVCAR-3 cells assessed as cell growth at 10 uM; conditions: read-out: Activity; outline: as §2
[10] = tested on: SN12C; test: Cytotoxicity against human SN12C cells assessed as cell growth at 10 uM; conditions: read-out: Activity; outline: as §2
[11] = tested on: UO-31; test: Cytotoxicity against human UO31 cells assessed as cell growth at 10 uM; conditions: read-out: Activity; outline: as §2
[12] = tested on: MCF7; test: Cytotoxicity against human MCF7 cells assessed as cell growth at 10 uM; conditions: read-out: Activity; outline: as §2
[13] = tested on: NCI-H23; test: Cytotoxicity against human NCI-H23 cells assessed as cell growth at 0.01 uM after 48 hrs by sulforhodamine B assay; conditions: NCI-H23, 48 h, read-out: Activity
[14] = tested on: NCI-H322M; test: Cytotoxicity against human NCI-H322M cells assessed as cell growth at 0.01 uM after 48 hrs by sulforhodamine B assay; conditions: read-out: Activity
[15] = tested on: SF-539; test: Cytotoxicity against human SF539 cells assessed as cell growth at 0.01 uM after 48 hrs by sulforhodamine B assay; conditions: SF-539, 48 h, read-out: Activity
[16] = tested on: SNB-19; test: Cytotoxicity against human SNB19 cells assessed as cell growth at 0.01 uM after 48 hrs by sulforhodamine B assay; conditions: SNB-19, 48 h, read-out: Activity
[17] = tested on: NCI-H23; test: Cytotoxicity against human NCI-H23 cells assessed as cell growth at 0.001 uM after 48 hrs by sulforhodamine B assay; conditions: NCI-H23, 48 h, read-out: Activity
[18] = tested on: KM12; test: Cytotoxicity against human KM12 cells assessed as cell growth at 0.001 uM after 48 hrs by sulforhodamine B assay; conditions: KM12, 48 h, read-out: Activity
[19] = tested on: MDA-MB-435; test: Growth inhibition of human MDA-MB-435 cells after 48 hrs by sulforhodamine B assay; conditions: MDA-MB-435, 48 h; for CC50: read-out: LC50 (the source's name)
Outline: (§3)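 NCI 60-cell screen, five-dose mode. Cells grown in RPMI 1640 with 5% FBS and 2 mM L-glutamine and plated at 5000-40,000 cells/well according to doubling time. After 24 h preincubation, a Tz plate was TCA-fixed. Five concentrations (10-fold or 1/2 log dilutions) were applied for 48 h at 37 °C. SRB staining read at 515 nm. IC50 taken from [(Ti-Tz)/(C-Tz)]×100 = 50.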

[20] = tested on: UACC-62; test: Growth inhibition of human UACC62 cells after 48 hrs by sulforhodamine B assay; conditions: UACC-62, 48 h; for CC50: read-out: LC50 (the source's name); outline: as §3
[21] = tested on: BT-549; test: Cytotoxicity against human BT549 cells assessed as cell growth at 0.01 uM after 48 hrs by sulforhodamine B assay; conditions: BT-549, 48 h, read-out: Activity
Outline: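 NCI-60 five-dose screen. Cells were grown in RPMI 1640 with 5% FBS and 2 mM L-glutamine, plated at 5000–40,000 cells/well and preincubated for 24 h. Time-zero plates were TCA-fixed. DMSO-solubilized drug was added at five concentrations (10-fold or ½-log serial dilutions) for 48 h at 37 °C, 5% CO2. Cells were TCA-fixed, stained with 0.4% SRB and read at 515 nm. Percent growth used time-zero, control and test absorbances.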

[22] = tested on: A549; test: Cytotoxicity against human A549 cells assessed as cell growth at 10 uM; conditions: read-out: Activity
Outline: (§4)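 Single-dose NCI-60 screen at 10 µM. Cells were grown in RPMI 1640 with 5% FBS and 2 mM L-glutamine, then treated for 48 h at 37 °C. Protein was measured by SRB staining with absorbance at 515 nm. Percentage growth was recorded, and inhibition percentage was calculated as 100 minus growth percentage.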

[23] = tested on: TK-10; test: Cytotoxicity against human TK10 cells assessed as cell growth at 1 uM after 48 hrs by sulforhodamine B assay; conditions: TK-10, 48 h, read-out: Activity
[24] = tested on: NCI-H322M; test: Cytotoxicity against human NCI-H322M cells assessed as cell growth at 10 uM; conditions: read-out: Activity; outline: as §2
[25] = tested on: COLO 205; test: Cytotoxicity against human COLO205 cells assessed as cell growth at 10 uM; conditions: read-out: Activity; outline: as §4
[26] = tested on: HL-60(TB); test: Cytotoxicity against human HL-60(TB) cells assessed as cell growth at 10 uM after 48 hrs by sulforhodamine B assay; conditions: HL-60, 48 h, read-out: Activity; outline: as §1
[27] = tested on: HT-29; test: Cytotoxicity against human HT-29 cells assessed as cell growth at 10 uM after 48 hrs by sulforhodamine B assay; conditions: HT-29, 48 h, read-out: Activity
[28] = tested on: DU-145; test: Cytotoxicity against human DU145 cells assessed as cell growth at 10 uM after 48 hrs by sulforhodamine B assay; conditions: DU-145, 48 h, read-out: Activity

SMILES | growth at 0.1 µM [1] [%] | growth at 0.1 µM [2] [%] | growth at 0.001 µM [3] [%] | growth at 0.001 µM [4] [%] | growth at 0.1 µM [5] [%] | growth at 1 µM [6] [%] | growth at 1 µM [7] [%] | growth at 10 µM [8] [%] | growth at 10 µM [9] [%] | growth at 10 µM [10] [%] | growth at 10 µM [11] [%] | growth at 10 µM [12] [%] | growth at 0.01 µM [13] [%] | growth at 0.01 µM [14] [%] | growth at 0.01 µM [15] [%] | growth at 0.01 µM [16] [%] | growth at 0.001 µM [17] [%] | growth at 0.001 µM [18] [%] | CC50 [19] [µM] | GI50 [20] [µM] | other results
COc1cc(C)cc(-c2c(-c3ccnc(-c4ccc(C(C)=O)cc4)c3)cnn2CC#N)c1 | 76 | 102 | 95 | 93 | 86 | 20 | 19 | 57.9 | 100 | 66 | 57.4 | 21.9 | 95 | 95 | 98 | 102 | 94 | 100 | > 100 | 4.05 | GI50 [19]: 1.93 µM; TGI [19]: > 100 µM; TGI [20]: > 100 µM; CC50 [20]: > 100 µM; growth at 0.01 µM [21]: 86%; growth at 10 µM [22]: 91.4%; growth at 1 µM [23]: 43%; growth at 10 µM [24]: 104%; growth at 10 µM [25]: 42.6%; growth at 10 µM [26]: -3%; growth at 10 µM [27]: 6%; growth at 10 µM [28]: 15%
Cc1cc(O)cc(-c2nn(CC#N)cc2-c2ccnc(-c3ccc(Oc4ccccc4)cc3)c2)c1 | 87 | 101 | 103 | 95 | 75 | -27 | 60 | 40 | 96 | 60.2 | 46.9 | 18.4 | 93 | 89 | 88 | 100 | 91 | 91 | 60.6 | 4.67 | GI50 [19]: 2.32 µM; TGI [19]: 6.84 µM; TGI [20]: 18.1 µM; CC50 [20]: 44.4 µM; growth at 0.01 µM [21]: 91%; growth at 10 µM [22]: 42%; growth at 1 µM [23]: 19%; growth at 10 µM [24]: 80.7%; growth at 10 µM [25]: 28.4%; growth at 10 µM [26]: -10%; growth at 10 µM [27]: -89%; growth at 10 µM [28]: -100%
COc1cc(C)cc(-c2nn(CC#N)cc2-c2ccnc(-c3ccc(N(C)C)cc3)c2)c1 | -39 | -6 | 103 | 102 | 14 | -1 | 5 | -25.5 | 2.79 | 24.7 | 37.9 | 10.1 | 97 | 108 | 107 | 97 | 93 | 93 | > 100 | 0.337 | GI50 [19]: 0.235 µM; TGI [19]: 0.613 µM; TGI [20]: 40.7 µM; CC50 [20]: > 100 µM; growth at 0.01 µM [21]: 100%; growth at 10 µM [22]: 21.1%; growth at 1 µM [23]: 29%; growth at 10 µM [24]: 41.1%; growth at 10 µM [25]: -73.2%; growth at 10 µM [26]: -27%; growth at 10 µM [27]: -66%; growth at 10 µM [28]: -48%
Cc1cc(O)cc(-c2nn(CC#N)cc2-c2ccnc(-c3ccc(N(C)C)cc3)c2)c1 | 75 | 101 | 98 | 93 | 85 | 2 | 13 | -12.8 | 41.9 | 51.2 | 52.4 | 14.9 | 96 | 92 | 92 | 95 | 94 | 91 | > 100 | 3.05 | GI50 [19]: 1.01 µM; TGI [19]: 3.21 µM; TGI [20]: 14 µM; CC50 [20]: 72.1 µM; growth at 0.01 µM [21]: 91%; growth at 10 µM [22]: 39%; growth at 1 µM [23]: 44%; growth at 10 µM [24]: 94.1%; growth at 10 µM [25]: 38.9%; growth at 10 µM [26]: -16%; growth at 10 µM [27]: -52%; growth at 10 µM [28]: -66%
COc1cc(C)cc(-c2nn(CC#N)cc2-c2ccc(-c3cccc(C(C)=O)c3)nc2)c1 | 68 | 104 | 84 | 88 | 69 | 2 | 16 | -23.9 | 12.5 | 40.2 | 33.8 | 8.74 | 91 | 91 | 89 | 102 | 94 | 99 | > 100 | 4.36 | TGI [20]: > 100 µM; CC50 [20]: > 100 µM; growth at 0.01 µM [21]: 90%; growth at 10 µM [22]: 38.8%; growth at 1 µM [23]: 2%; growth at 10 µM [24]: 64.8%; growth at 10 µM [25]: -44.6%; growth at 10 µM [26]: -8%; growth at 10 µM [27]: -11%; growth at 10 µM [28]: -48%
COc1cc(C)cc(-c2c(-c3ccnc(-c4ccc(N(C)C)cc4)c3)cnn2CC#N)c1 | -47 | 37 | 88 | 90 | -21 | -27 | 31 | -21.1 | 27 | 29.4 | 22.1 | 2.45 | 67 | 83 | 79 | 44 | 86 | 95 | > 100 | 0.0619 | GI50 [19]: 0.0226 µM; TGI [19]: 0.0669 µM; TGI [20]: > 100 µM; CC50 [20]: > 100 µM; growth at 0.01 µM [21]: 44%; growth at 10 µM [22]: 22.2%; growth at 1 µM [23]: 31%; growth at 10 µM [24]: 58.9%; growth at 10 µM [25]: -71.1%; growth at 10 µM [26]: -20%; growth at 10 µM [27]: -48%; growth at 10 µM [28]: -48%
